Series [1] relates to MC9. Nature of the series: Inhibition of PGF2alpha production in DNP-BSA-stimulated mouse MC9 cells at 5 uM treated 15 mins before DNP-BSA challenge measured after 4 mins. The class given is functional.
Series [2] has as its system MC9. Nature of the series: Inhibition of LTB4 production in DNP-BSA-stimulated mouse MC9 cells at 5 uM treated 15 mins before DNP-BSA challenge measured after 4 mins. Type of series: functional.
Series [3] can be described thus: Inhibition of cytosolic phospholipase A2alpha by GLU micelle assay.
The test system of another series is Blood. Nature of the series: Inhibition of TXB2 production in calcium ionophore A-23187-stimulated Sprague-Dawley rat whole blood after 10 mins. Type of series: functional, tissue-based.
The nature of series [4]: Lipophilicity, log D at pH 7.4. The class given is physicochemical. As to conditions: buffer.
For series [5], the system named is MC9. Nature of the series: Inhibition of PGF2alpha production in arachidonic acid-stimulated mouse MC9 cells at 5 uM treated 15 mins before arachidonic acid challenge measured after 4 mins. Type of series: functional.
Series [6] in a line: Aqueous solubility after 18 hrs at pH 7.4. The class given is physicochemical. An outline of the steps: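 Compound taken as 8 mg/mL DMSO stock; 13 µL added to 1.0 mL pH 7.4 buffer, mixed, left to settle 18 h at room temperature. Mixture filtered (0.2 µm), filtrate concentration read by UV plate reader. Solubility derived against a single-point standard.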
A short description of series [7]: Permeability in buffer of pH 7.4 by PAMPA. Type of series: ADME. As to conditions: read-out: permeability. In outline: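 PAMPA: 5 mg/mL DMSO stock diluted 200-fold in pH 7.4 universal buffer (25 µg/mL) and placed in donor wells. Filter membrane coated with phosphatidylcholine in dodecane (20 mg/mL); acceptor holds pH 7.4 buffer. Sandwich left 18 h at rt. Donor, acceptor and reference concentrations read by UV. Effective permeability (Pe) calculated; triplicate runs averaged. Verapamil and theophylline run as QC standards.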
A general note: PAMPA measures passive passage across an artificial lipid membrane.

These results are taken from ChEMBL document CHEMBL1153032, “Benzhydrylquinazolinediones: novel cytosolic phospholipase A2alpha inhibitors with improved physicochemical properties” (Bioorg Med Chem, 2009).

By inhibition is commonly meant the change of the read-out against control, counted positive when it falls. The term IC50 denotes the concentration at which inhibition is half-maximal. The logD is the decadic logarithm of the distribution of all forms, ionised or not, between an organic phase and buffer at a given pH. The low end stands for lower lipophilicity, the high end for higher lipophilicity. The solubility is the concentration that dissolves in the medium under given conditions. Read a high solubility as much dissolved substance.

≈ marks a conversion by molar mass, not a printed value.

Take `COc1ccc2c(=O)n(C(c3ccccc3)c3ccccc3)c(=O)n(C/C=C/COc3ccc(C(=O)O)cc3)c2c1`: the inhibition at 5 µM is 74% with MC9 [1], 99% in the series with MC9 [2] and -98% with MC9 [5]. Further, the values for the IC50 (in series [3]; in the series with Blood) were 3 µM and 9 µM, respectively. Also, the pH-dependent lipophilicity (logD) in series [4] amounted to 2.8. The same compound returned a solubility at 18 h in series [6] of 40 µg/mL (≈ 72.9 µM). Also, the Papp in series [7] amounted to 1.8 ×10⁻⁶ cm/s.
As to `O=C(O)c1ccc(OC/C=C/Cn2c(=O)n(C(c3ccccc3)c3ccccc3)c(=O)c3ccc([N+](=O)[O-])cc32)cc1`, the inhibition at 5 µM in the series with MC9 [1] was 30%; in the series on MC9 [2], 97%; in the series with MC9 [5] it was -12%. The results for the 50% inhibitory concentration (IC50) (in series [3]; in the series with Blood) were 1 µM and 13 µM, respectively. In addition, the logD in series [4] is 2.4. This compound returned a solubility at 18 h in series [6] of 34 µg/mL (≈ 60.3 µM). The Papp in series [7] amounted to 2.6 ×10⁻⁶ cm/s.
